Measurements from different studies.
Compare with care: the assays were run in different laboratories.
Target: Serine/threonine-protein kinase Nek2 (NEK2, Homo sapiens, UniProt P51955)
One construct used (P51955 1-445): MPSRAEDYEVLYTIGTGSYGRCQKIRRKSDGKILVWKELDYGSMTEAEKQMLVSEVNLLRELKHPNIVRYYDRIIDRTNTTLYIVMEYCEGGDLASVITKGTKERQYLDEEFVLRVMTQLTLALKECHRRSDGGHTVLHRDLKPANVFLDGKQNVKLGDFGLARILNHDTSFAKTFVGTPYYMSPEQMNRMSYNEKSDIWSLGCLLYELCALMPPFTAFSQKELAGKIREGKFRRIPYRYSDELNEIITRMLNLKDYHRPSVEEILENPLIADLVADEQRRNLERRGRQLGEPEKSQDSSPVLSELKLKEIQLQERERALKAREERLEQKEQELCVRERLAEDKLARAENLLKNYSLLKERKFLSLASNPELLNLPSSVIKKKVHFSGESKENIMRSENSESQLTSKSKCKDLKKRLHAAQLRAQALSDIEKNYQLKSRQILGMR

SMILES | observed | technique | tested at | remaining binding
CC(=O)N1CCC(c2ccc(C(=O)NC(=N)N)cc2C(F)(F)F)CC1 | cell-free assay | competition with immobilised ligand | 1 µM | 100%
O=C(Nc1c[nH]nc1C(=O)NC1CCNCC1)c1cc(F)cc(F)c1 | binding | competition with immobilised ligand | 1 µM | 93%
C[C@H]1CCN(c2nccc(-c3cnn4ncccc34)n2)C1 | binding |  | 1 µM | 90%
Cn1cc(Cl)c2c(Oc3c(F)cc(Nc4cc(Cl)nc(N)n4)cc3F)ccnc21 | cell-free assay | competition with immobilised ligand | 0.1 µM | 100%
COc1cnc(Nc2cccc(S(N)(=O)=O)c2)nc1N1CCN(c2ccccc2)CC1 | binding | competition with immobilised ligand | 1 µM | 97%
CN(CCCC(F)(F)F)c1nccc(-c2cnn3ncccc23)n1 | binding |  | 1 µM | 100%
COc1ncc2cc3ccccc3nc2c1C#N | cell-free assay | competition with immobilised ligand | 5 µM | 85%
C[C@@H](c1ccc(-n2cnc3c(N)ncnc32)cc1)N1CCc2nn(C)c(Cc3ccccc3)c2C1=O | binding | competition with immobilised ligand | 0.1 µM | 89%
C=CC(=O)N1CCC(C(=O)NCC(=O)N2CCN(c3nc(-c4cnc(N)nc4C(F)F)nc(N4CCOCC4)n3)CC2)CC1 | binding | competition with immobilised ligand | 1 µM | 95%
O=C(NCCCC1CCCCC1)c1ccc(CNC(=O)c2cnn(-c3ccccc3)c2C(F)(F)F)cc1 | cell-free assay | competition with immobilised ligand | 0.1 µM | 100%
CNC(=O)[C@@H]1CC[C@@H](n2c(-c3ccc4cnccc4c3)nc3ccc(C(=O)NCc4cccc(C(N)=O)c4)cc32)C1 | binding | competition with immobilised ligand | 1 µM | 97%
O=C(N[C@H]1CCCCC/C=C\C2C[C@@]2(C(=O)O)NC(=O)[C@@H]2C[C@@H](Oc3ccncc3)CN2C1=O)OC1CCCC1 (some centres unmarked) | binding | competition with immobilised ligand | 1 µM | 94%
O=C(c1ccc(Nc2ncc(Cl)c(-c3cc4ccccc4s3)n2)cc1)N1CCC(N2CCCC2)CC1 | binding | competition with immobilised ligand | 1 µM | 83%
N[C@@H]1CCN(c2nccc(-c3cnn4ncccc34)n2)C1 | binding |  | 1 µM | 100%
COCCOc1nc(-c2ccc(Cl)nc2)nc2c1CN(C(=O)c1ncn3ccccc13)CC2 | cell-free assay | competition with immobilised ligand | 0.1 µM | 100%
Nc1ncc2c(n1)-c1c([nH]c3ccc(C#CC4CC4)cc13)CCCC2 | binding | competition with immobilised ligand | 1 µM | 87%
CN(c1nccc(-c2cnn3ncccc23)n1)C1CC1 | binding |  | 1 µM | 100%
CC1=C(C#N)C(c2ccc3c(c2)c(NC(=O)c2ccccc2C)nn3C)C(C#N)=C(C)N1 | cell-free assay | competition with immobilised ligand | 1 µM | 100%
CN(C)c1nccc(-c2cnn3ncccc23)n1 | binding |  | 1 µM | 100%
O=C(NCCCN1CCOCC1)c1ccc(Nc2ncc(Cl)c(-c3ccc(Cl)s3)n2)cc1 | binding | competition with immobilised ligand | 1 µM | 75%
